Measured values published in ChEMBL document CHEMBL3792374, “Discovery of a ring-opened derivative of 3-n-butylphthalide bearing NO/H2S-donating moieties as a potential anti-ischemic stroke agent” (Eur J Med Chem, 2016).

Assays:
[1] = Antiplatelet activity in rabbit platelet-rich plasma assessed as inhibition of ADP-induced platelet aggregation at 0.1 mM preincubated for 5 mins followed by addition of ADP measured within 5 mins by Borns turbidimetric method; assay type: functional; settings: Oryctolagus cuniculus
Outline: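 Rabbit carotid blood was citrated (3.8%, 9:1). PRP was obtained at 500 g for 10 min and PPP at 3000 g for 10 min. PRP was preincubated in duplicate for 5 min at 37 °C with 0.1 mM compound, plus carboxy-PTIO or BSS where indicated. ADP was then added and maximal light transmission recorded within 5 min, within 3 h of blood collection. Inhibition % was calculated versus control. Mean ± SD of three independent experiments.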

[2] = Induction of nitric oxide release in potassium phosphate buffer at pH 7.4 at 0.1 mM after 30 mins by Griess assay; assay type: physicochemical; settings: pH 7.4, 0.5 h, 100 µM
Outline: (§1)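 Compound (0.1 mM) in PBS pH 7.4 containing 2% DMSO and 5.0 mM L-cysteine was held at 37 °C for 15–300 min. Samples were taken every 15 min up to 120 min, then every 30 min. Each sample was reacted with Griess reagent for 10 min at 37 °C and absorbance read at 540 nm. Nitrite was quantified from a nitrite standard curve. Means reported; intra-group variation <10%.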

[3] = Induction of nitric oxide release in potassium phosphate buffer at pH 7.4 at 0.1 mM after 45 mins by Griess assay; assay type: physicochemical; settings: pH 7.4, 0.75 h, 100 µM; outline: as §1
[4] = Induction of nitric oxide release in potassium phosphate buffer at pH 7.4 at 0.1 mM after 60 mins by Griess assay; assay type: physicochemical; settings: pH 7.4, 1 h, 100 µM; outline: as §1
[5] = Induction of nitric oxide release in potassium phosphate buffer at pH 7.4 at 0.1 mM after 75 mins by Griess assay; assay type: physicochemical; settings: pH 7.4, 1.25 h, 100 µM; outline: as §1
[6] = Induction of nitric oxide release in potassium phosphate buffer at pH 7.4 at 0.1 mM after 90 mins by Griess assay; assay type: physicochemical; settings: pH 7.4, 1.5 h, 100 µM; outline: as §1
[7] = Induction of nitric oxide release in potassium phosphate buffer at pH 7.4 at 0.1 mM after 105 mins by Griess assay; assay type: physicochemical; settings: pH 7.4, 1.75 h, 100 µM; outline: as §1
[8] = Induction of nitric oxide release in potassium phosphate buffer at pH 7.4 at 0.1 mM after 120 mins by Griess assay; assay type: physicochemical; settings: pH 7.4, 2 h, 100 µM; outline: as §1
[9] = Induction of nitric oxide release in potassium phosphate buffer at pH 7.4 at 0.1 mM after 150 mins by Griess assay; assay type: physicochemical; settings: pH 7.4, 2.5 h, 100 µM; outline: as §1
[10] = Induction of nitric oxide release in potassium phosphate buffer at pH 7.4 at 0.1 mM after 180 mins by Griess assay; assay type: physicochemical; settings: pH 7.4, 3 h, 100 µM; outline: as §1
[11] = Induction of nitric oxide release in potassium phosphate buffer at pH 7.4 at 0.1 mM after 240 mins by Griess assay; assay type: physicochemical; settings: pH 7.4, 4 h, 100 µM; outline: as §1
[12] = Induction of nitric oxide release in potassium phosphate buffer at pH 7.4 at 0.1 mM after 300 mins by Griess assay; assay type: physicochemical; settings: pH 7.4, 5 h, 100 µM; outline: as §1
Liver [13] = assay: Induction of hydrogen sulfide release in rat liver homogenate at 100 uM after 30 mins by microplate reader method (reference value: 1.03 to 1.21%); assay type: functional, tissue-based
Outline: (§2)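 Compound was incubated at 37 °C for 0–90 min with fresh rat liver homogenate. The reaction was stopped with 1% zinc acetate and 10% trichloroacetic acid. N,N-dimethyl-p-phenylenediamine sulfate in 7.2 M HCl and FeCl3 in 1.2 M HCl were added, and absorbance was read at 670 nm after 10 min. Values were calculated against an NaHS standard curve as cumulative % conversion to H2S, n = 6.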

Liver [14] = assay: Induction of hydrogen sulfide release in rat liver homogenate at 100 uM after 60 mins by microplate reader method (reference value: 1.03 to 1.21%); assay type: functional, tissue-based; outline: as §2
Liver [15] = assay: Induction of hydrogen sulfide release in rat liver homogenate at 100 uM after 90 mins by microplate reader method (reference value: 1.03 to 1.21%); assay type: functional, tissue-based; outline: as §2
[16] = Antiplatelet activity in rabbit platelet-rich plasma assessed as inhibition of ADP-induced platelet aggregation preincubated for 5 mins followed by addition of ADP measured within 5 mins by Borns turbidimetric method; assay type: functional; settings: Oryctolagus cuniculus
Outline: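 Platelet-rich plasma from citrated rabbit carotid blood was preincubated in duplicate at 37 °C for 5 min with compound at 0.1, 0.2, 0.4, 0.8 or 1.6 mM. ADP-induced aggregation was then recorded turbidimetrically, as maximal light transmission within 5 min. Inhibition was calculated versus vehicle control, and IC50 values were derived. Mean ± SD, n = 6, ANOVA/Tukey.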

[17] = Induction of nitric oxide release in potassium phosphate buffer at pH 7.4 at 0.1 mM after 15 mins by Griess assay; assay type: physicochemical; settings: pH 7.4, 0.25 h, 100 µM; outline: as §1
Liver [18] = assay: Induction of hydrogen sulfide release in rat liver homogenate at 100 uM after 15 mins by microplate reader method (reference value: 1.03 to 1.21%); assay type: functional, tissue-based; outline: as §2

SMILES | inhibition at 100 µM [1] [%] | Activity [2] [µM] | Activity [3] [µM] | Activity [4] [µM] | Activity [5] [µM] | Activity [6] [µM] | Activity [7] [µM] | Activity [8] [µM] | Activity [9] [µM] | Activity [10] [µM] | Activity [11] [µM] | Activity [12] [µM] | Activity (Liver [13]) [%] | Activity (Liver [14]) [%] | Activity (Liver [15]) [%] | IC50 [16] [µM] | Activity [17] [µM] | Activity (Liver [18]) [%]
S=c1cc(-c2ccc(OCCCCCN3CCNCC3)cc2)ss1 | 16.8 | – | – | – | – | – | – | – | – | – | – | – | – | – | – | – | – | –
CCCCC(OC(=O)CN1CCN(CCCCCOc2ccc(-c3cc(=S)ss3)cc2)CC1)c1ccccc1C(=O)Oc1ccc(/C=C/C(=O)OCCCCO[N+](=O)[O-])cc1OC (racemic) | 19.7 | – | – | – | – | – | – | – | – | – | – | – | – | – | – | – | – | –
CCCCC(OC(=O)CN1CCN(CCCCOc2ccc(-c3cc(=S)ss3)cc2)CC1)c1ccccc1C(=O)Oc1ccc(/C=C/C(=O)OCCO[N+](=O)[O-])cc1OC (racemic) | 19.7 | – | – | – | – | – | – | – | – | – | – | – | – | – | – | – | – | –
CCCCC(OC(=O)CN1CCN(CCCOc2ccc(-c3cc(=S)ss3)cc2)CC1)c1ccccc1C(=O)Oc1ccc(/C=C/C(=O)OCCCCCCO[N+](=O)[O-])cc1OC (racemic) | 19.7 | – | – | – | – | – | – | – | – | – | – | – | – | – | – | – | – | –
CCCCC(OC(=O)CN1CCN(CCCCOc2ccc(-c3cc(=S)ss3)cc2)CC1)c1ccccc1C(=O)Oc1ccc(/C=C/C(=O)OCCCCO[N+](=O)[O-])cc1OC (racemic) | 19.7 | 3.86 | 4.58 | 6.13 | 7.04 | 7.45 | 8.3 | 8.37 | 8.32 | 8.34 | 8.25 | 8.37 | 1.85 | 2.71 | 2.72 | 360 | 2.1 | 1.74
CCCCC(OC(=O)CCl)c1ccccc1C(=O)Oc1ccc(/C=C/C(=O)OCCO[N+](=O)[O-])cc1OC (racemic) | 18 | – | – | – | – | – | – | – | – | – | – | – | – | – | – | – | – | –
CCCCC(OC(=O)CN1CCN(CCCCCOc2ccccc2)CC1)c1ccccc1C(=O)Oc1ccc(/C=C/C(=O)OCCO[N+](=O)[O-])cc1OC (racemic) | 19.8 | – | – | – | – | – | – | – | – | – | – | – | – | – | – | – | – | –
CCCCC(OC(=O)CN1CCN(CCCCCCOc2ccc(-c3cc(=S)ss3)cc2)CC1)c1ccccc1C(=O)Oc1ccc(/C=C/C(=O)OCCCCO[N+](=O)[O-])cc1OC (racemic) | 19.7 | 2 | 3.09 | 4 | 4.4 | 4.8 | 5.1 | 5.3 | 5.46 | 5.48 | 5.51 | 5.56 | 1.05 | 1.81 | 1.82 | 390 | 1.45 | 0.95
CCCCC(OC(=O)CN1CCN(CCCOc2ccc(-c3cc(=S)ss3)cc2)CC1)c1ccccc1C(=O)Oc1ccc(/C=C/C(=O)OCCCCO[N+](=O)[O-])cc1OC (racemic) | 19.7 | 1.27 | 1.89 | 2.22 | 2.36 | 2.56 | 2.98 | 3.18 | 3.25 | 3.23 | 3.32 | 3.32 | 0.83 | 1.21 | 1.23 | 430 | 0.91 | 0.65
CCCCC(OC(=O)CN1CCN(CCCCCCOc2ccc(-c3cc(=S)ss3)cc2)CC1)c1ccccc1C(=O)Oc1ccc(/C=C/C(=O)OCCCCCCO[N+](=O)[O-])cc1OC (racemic) | 19.7 | 5.45 | 6.09 | 7.88 | 8.28 | 9.11 | 9.58 | 10.01 | 10.12 | 10.14 | 10.18 | 10.22 | 2.83 | 3.3 | 3.32 | 190 | 3.01 | 2.53
CCCCC(OC(=O)CN1CCN(CCCOc2ccc(-c3cc(=S)ss3)cc2)CC1)c1ccccc1C(=O)Oc1ccc(/C=C/C(=O)OCCO[N+](=O)[O-])cc1OC (racemic) | 19.7 | – | – | – | – | – | – | – | – | – | – | – | – | – | – | – | – | –
CCCCC(OC(=O)CN1CCN(CCOc2ccc(-c3cc(=S)ss3)cc2)CC1)c1ccccc1C(=O)Oc1ccc(/C=C/C(=O)OCCCCO[N+](=O)[O-])cc1OC (racemic) | 19.7 | – | – | – | – | – | – | – | – | – | – | – | – | – | – | – | – | –
CCCCC(OC(=O)CN1CCN(CCCCCOc2ccc(-c3cc(=S)ss3)cc2)CC1)c1ccccc1C(=O)Oc1ccc(/C=C/C(=O)OC)cc1OC (racemic) | 27.8 | – | – | – | – | – | – | – | – | – | – | – | – | – | – | – | – | –
CCCCC(OC(=O)CN1CCN(CCOc2ccc(-c3cc(=S)ss3)cc2)CC1)c1ccccc1C(=O)Oc1ccc(/C=C/C(=O)OCCO[N+](=O)[O-])cc1OC (racemic) | 19.7 | – | – | – | – | – | – | – | – | – | – | – | – | – | – | – | – | –
CCCCC(OC(=O)CN1CCN(CCCCCOc2ccc(-c3cc(=S)ss3)cc2)CC1)c1ccccc1C(=O)Oc1ccc(/C=C/C(=O)OCCCCCCO[N+](=O)[O-])cc1OC (racemic) | 19.7 | – | – | – | – | – | – | – | – | – | – | – | – | – | – | – | – | –
CCCCC(OC(=O)CN1CCN(CCCCOc2ccc(-c3cc(=S)ss3)cc2)CC1)c1ccccc1C(=O)Oc1ccc(/C=C/C(=O)OCCCCCCO[N+](=O)[O-])cc1OC (racemic) | 19.7 | 2.24 | 3.26 | 4 | 4.36 | 4.68 | 4.98 | 5.09 | 5.3 | 5.31 | 5.33 | 5.38 | 0.92 | 1.33 | 1.35 | 320 | 1.17 | 0.75
CCCCC(OC(=O)CN1CCN(CCCCCCOc2ccc(-c3cc(=S)ss3)cc2)CC1)c1ccccc1C(=O)Oc1ccc(/C=C/C(=O)OCCO[N+](=O)[O-])cc1OC (racemic) | 19.7 | 3.17 | 4.13 | 4.98 | 5.53 | 5.97 | 6.41 | 6.88 | 7.28 | 7.47 | 7.51 | 7.51 | 1.73 | 2.39 | 2.41 | 430 | 1.96 | 1.6
CCCCC(OC(=O)CN1CCN(CCOc2ccc(-c3cc(=S)ss3)cc2)CC1)c1ccccc1C(=O)Oc1ccc(/C=C/C(=O)OCCCCCCO[N+](=O)[O-])cc1OC (racemic) | 19.7 | 4.21 | 5.98 | 6.58 | 7.84 | 8.14 | 8.64 | 8.76 | 9.25 | 9.29 | 9.44 | 9.57 | 2.83 | 3.74 | 3.82 | 210 | 2.37 | 2.62
